Published values pooled from the literature.
Lines come from different studies, so protocols differ.
Target: LIM domain kinase 1 (LIMK1, Homo sapiens, UniProt P53667)

SMILES | test | conditions | remaining binding
O=C(NCCCN1CCOCC1)c1ccc(Nc2ncc(Cl)c(-c3ccc(Cl)s3)n2)cc1 | binding, competition with immobilised ligand | 1 µM | 83%
CCN1CCN(Cc2ccc(C(=O)Nc3ccc(C)c(Oc4ccc5c(c4)CC(=O)N5)c3)cc2C(F)(F)F)CC1 | binding, competition with immobilised ligand | 1 µM | 100%
COc1ncc2cc3ccccc3nc2c1C#N | cell-free assay, competition with immobilised ligand | 5 µM | 98%
COc1cc(-c2cn(C3CCc4c(F)cccc4N(CC(F)(F)F)C3=O)nn2)ccc1-n1cnc(C)c1 (stereo not drawn) | cell-free assay, competition with immobilised ligand | 1 µM | 100%
O=C(NCCCN1CCOCC1)c1ccc(Nc2nccc(-c3cc4ccccc4s3)n2)cc1 | binding, competition with immobilised ligand | 1 µM | 53%
CCC(=N\O)/C(C)=C/c1ccc(F)cc1 | cell-free assay, competition with immobilised ligand | 1 µM | 78%
C[C@H]1CCN(c2nccc(-c3cnn4ncccc34)n2)C1 | binding | 1 µM | 91%
CC(=O)N1CCC(c2ccc(C(=O)NC(=N)N)cc2C(F)(F)F)CC1 | cell-free assay, competition with immobilised ligand | 1 µM | 100%
c1cncc(-c2cccc(Nc3nccc(NC4CCCCC4)n3)c2)c1 | binding, competition with immobilised ligand | 10 µM | 56%
CNCc1ccccc1-c1csc([C@@H](C)Nc2nc(C)nc3cc(OC)c(OC)cc23)c1 | cell-free assay, competition with immobilised ligand | 1 µM | 99%
N[C@H]1CCN(c2nccc(-c3cnn4ncccc34)n2)C1 | binding | 1 µM | 81%
CCC(=O)N[C@H]1CC[C@@H](C(=O)N(C)c2ccc(-c3nc4ccccc4o3)cc2)C1 | cell-free assay, competition with immobilised ligand | 1 µM | 86%
O=C(c1ccc(Nc2ncc(Cl)c(-c3cc4ccccc4s3)n2)cc1)N1CCC(N2CCCC2)CC1 | binding, competition with immobilised ligand | 1 µM | 53%
Nc1ncc2c(n1)-c1c([nH]c3ccc(C#CC4CC4)cc13)CCCC2 | binding, competition with immobilised ligand | 1 µM | 96%
C=CC(=O)N1CCC(C(=O)NCC(=O)N2CCN(c3nc(-c4cnc(N)nc4C(F)F)nc(N4CCOCC4)n3)CC2)CC1 | binding, competition with immobilised ligand | 1 µM | 100%
CC1CCCN1c1nccc(-c2cnn3ncccc23)n1 (stereo not drawn) | binding | 1 µM | 100%
CS(=O)(=O)N1CCCC(NC(=O)[C@H](CCC2CCCCC2)NC(=O)c2ccc(CNC(=O)c3cnc4ccccn34)cc2)C1 (stereo partly drawn) | cell-free assay, competition with immobilised ligand | 0.1 µM | 75%
CN(CCCC(F)(F)F)c1nccc(-c2cnn3ncccc23)n1 | binding | 1 µM | 86%
O=C(Nc1c[nH]nc1C(=O)NC1CCNCC1)c1cc(F)cc(F)c1 | binding, competition with immobilised ligand | 1 µM | 97%
F[C@@H]1CCN(c2nccc(-c3cnn4ncccc34)n2)C1 | binding | 1 µM | 89%
CNC(=O)[C@@H]1CC[C@@H](n2c(-c3ccc4cnccc4c3)nc3ccc(C(=O)NCc4cccc(C(N)=O)c4)cc32)C1 | binding, competition with immobilised ligand | 1 µM | 100%
